“And” between values parts separate entries of the source, which are not always exact repeats. Equal entries are not always repeated.
Experiments:
[1] = test system: HT-29 (colon cancer cell line); experiment: Antiproliferative assay, HT-29; format: cell-based; settings: Homo sapiens, HT-29, read-out: Antiproliferative activity IC50 ± SEM, HT-29
[2] = test system: A-549 (epithelial cancer cell line); experiment: Antiproliferative assay, A-549; format: cell-based; settings: Homo sapiens, A549, read-out: Antiproliferative activity IC50 ± SEM, A-549
[3] = test system: four cancer cell lines (A-549, MCF-7, Panc-1, HT-29); experiment: Antiproliferative assay, average over four cancer cell lines; format: cell-based, human; settings: for GI50: Homo sapiens, read-out: Antiproliferative activity, Average (GI50)
Cell viability assay = format: cell-based; settings: human, MCF-10A mammary gland epithelial cells
[4] = test system: MCF-7 (breast cancer cell line); experiment: Antiproliferative assay, MCF-7; format: cell-based; settings: Homo sapiens, MCF7, read-out: Antiproliferative activity IC50 ± SEM, MCF-7
[5] = test system: Panc-1 (pancreas cancer cell line); experiment: Antiproliferative assay, Panc-1; format: cell-based; settings: Homo sapiens, PANC-1, read-out: Antiproliferative activity IC50 ± SEM, Panc-1
Bax = Bax assay in Panc-1; format: cell-based, human; settings: Panc-1 cells; for Bax Fold change: vs control untreated cells
In short: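 Bax protein in treated Panc-1 cells, read as concentration in pg/mL. Fold induction is relative to untreated Panc-1 control cells. Staurosporine serves as reference compound.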

Bcl-2 = Bcl-2 assay in Panc-1; format: cell-based, human; settings: Panc-1 cells; for Bcl-2 Fold reduction: vs control untreated cells
Caspase-3 = Caspase-3 assay in Panc-1; format: cell-based, human; settings: Panc-1 cells; for Caspase-3 Fold change: vs control untreated cells
Caspase-8 = Caspase-8 assay in Panc-1; format: cell-based, human; settings: Panc-1 cells; for Caspase-8 Fold change: vs control untreated cells
EGFR^T790M = EGFR^T790M (Homo sapiens, UniProt P00533, T790M); experiment: biochemical
Sequence of EGFR^T790M (P00533 25-1210 T790M): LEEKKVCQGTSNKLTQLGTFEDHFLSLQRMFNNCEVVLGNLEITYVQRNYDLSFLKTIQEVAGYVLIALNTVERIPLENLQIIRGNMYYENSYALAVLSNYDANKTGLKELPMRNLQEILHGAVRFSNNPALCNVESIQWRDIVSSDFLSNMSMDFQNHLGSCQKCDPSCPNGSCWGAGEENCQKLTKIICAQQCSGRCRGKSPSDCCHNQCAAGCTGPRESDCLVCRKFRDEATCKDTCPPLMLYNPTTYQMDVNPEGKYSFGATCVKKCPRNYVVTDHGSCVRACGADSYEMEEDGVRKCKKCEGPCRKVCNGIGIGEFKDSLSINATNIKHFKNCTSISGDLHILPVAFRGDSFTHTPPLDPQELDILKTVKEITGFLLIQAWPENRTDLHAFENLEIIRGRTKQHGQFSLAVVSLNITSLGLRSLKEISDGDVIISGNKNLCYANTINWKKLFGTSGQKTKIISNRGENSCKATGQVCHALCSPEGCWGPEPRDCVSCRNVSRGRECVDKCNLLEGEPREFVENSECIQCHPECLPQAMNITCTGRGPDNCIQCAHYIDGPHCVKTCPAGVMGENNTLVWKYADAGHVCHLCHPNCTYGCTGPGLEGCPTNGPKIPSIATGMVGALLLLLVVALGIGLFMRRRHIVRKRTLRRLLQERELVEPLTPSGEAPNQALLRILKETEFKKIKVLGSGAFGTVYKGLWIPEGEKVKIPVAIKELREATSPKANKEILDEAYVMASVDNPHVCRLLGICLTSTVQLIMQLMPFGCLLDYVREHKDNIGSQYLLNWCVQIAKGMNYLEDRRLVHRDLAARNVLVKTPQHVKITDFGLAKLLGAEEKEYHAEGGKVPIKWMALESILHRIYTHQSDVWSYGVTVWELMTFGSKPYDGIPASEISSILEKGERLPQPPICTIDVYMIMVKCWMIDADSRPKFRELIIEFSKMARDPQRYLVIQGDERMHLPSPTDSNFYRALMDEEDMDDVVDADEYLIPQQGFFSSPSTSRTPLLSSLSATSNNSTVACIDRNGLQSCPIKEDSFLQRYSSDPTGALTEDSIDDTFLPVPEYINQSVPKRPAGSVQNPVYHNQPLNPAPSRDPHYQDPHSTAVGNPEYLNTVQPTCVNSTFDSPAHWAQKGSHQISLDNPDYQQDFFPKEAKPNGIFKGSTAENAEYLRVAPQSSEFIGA

EGFR^WT = EGFR^WT (Homo sapiens, UniProt P00533); experiment: EGFR inhibitory assay; format: biochemical
Sequence of EGFR^WT (P00533 669-1210): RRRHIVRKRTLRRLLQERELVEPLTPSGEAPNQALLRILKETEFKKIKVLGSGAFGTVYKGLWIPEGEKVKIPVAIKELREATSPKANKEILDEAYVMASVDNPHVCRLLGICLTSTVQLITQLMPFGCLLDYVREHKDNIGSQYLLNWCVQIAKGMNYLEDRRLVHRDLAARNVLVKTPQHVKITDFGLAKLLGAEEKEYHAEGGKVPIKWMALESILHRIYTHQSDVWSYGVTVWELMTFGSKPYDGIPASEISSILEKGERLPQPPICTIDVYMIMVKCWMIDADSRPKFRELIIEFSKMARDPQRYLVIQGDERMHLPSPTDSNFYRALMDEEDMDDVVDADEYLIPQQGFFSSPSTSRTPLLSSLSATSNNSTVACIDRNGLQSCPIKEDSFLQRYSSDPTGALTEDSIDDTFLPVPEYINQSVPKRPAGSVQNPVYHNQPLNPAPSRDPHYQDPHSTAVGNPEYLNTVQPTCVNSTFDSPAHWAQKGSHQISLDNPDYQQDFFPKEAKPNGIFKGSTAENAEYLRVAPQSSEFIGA

[6] = antiproliferative, four cancer cell lines

| Structure (SMILES) | IC50 [1] [nM] | IC50 [2] [nM] | GI50 [3] [nM] | viability at 96 h, 50 µM (Cell viability assay) [%] | IC50 [4] [nM] | IC50 [5] [nM] | Bax Conc (Bax) | Bcl-2 Conc (Bcl-2) [ng/mL] | Bcl-2 Fold reduction (Bcl-2) | Caspase-3 Conc (Caspase-3) [pg/mL] | Caspase-3 Fold change (Caspase-3) | Caspase-8 Conc (Caspase-8) [ng/mL] | Caspase-8 Fold change (Caspase-8) | Bax Fold change (Bax) | Bax Conc (Bax; listed as 5 g) [pg/mL] | IC50 (EGFR^T790M) [nM] | IC50 (EGFR^WT) [nM] | Caspase-3 Fold change (Caspase-3; listed as 5 g) | fold more potent than compound 5b (GI50) [3, 6] [fold] | fold less potent than compound 5f (GI50) [3, 6] [fold] |
| --- | --- | --- | --- | --- | --- | --- | --- | --- | --- | --- | --- | --- | --- | --- | --- | --- | --- | --- | --- | --- |
| CO/C=C/c1c(C(=O)NC(CO)Cc2ccccc2)[nH]c2ccc(Cl)cc12 (stereo not drawn) [Compound 6a, (E)-5-chloro-N-(1-hydroxy-3-phenylpropan-2-yl)-3-(2-methoxyvinyl)-1H-indole-2-carboxamide] | 89 ± 9 | 89 ± 9 | 89 | 86 | 92 ± 9 | 85 ± 9 | – | – | – | – | – | – | – | – | – | – | – | – | – | – |
| CO/C=C/c1c(C(=O)NC2c3ccccc3-c3ccccc32)[nH]c2ccc(Cl)cc12 [Compound 6b, (E)-5-chloro-N-(9H-fluoren-9-yl)-3-(2-methoxyvinyl)-1H-indole-2-carboxamide] | 104 ± 10 | 102 ± 10 | 102 | 87 | 105 ± 10 | 97 ± 10 | – | – | – | – | – | – | – | – | – | – | – | – | – | – |
| CN[C@@H]1C[C@H]2O[C@@](C)([C@@H]1OC)n1c3ccccc3c3c4c(c5c6ccccc6n2c5c31)C(=O)NC4 [Staurosporine, reference compound] | – | – | – | – | – | – | 276 pg/mL and 276.20 pg/mL | 0.98 | 5 | 503.2 ± 4.0 | 7.6 | 1.75 | 21 | – | – | – | – | – | – | – |
| CO/C=C/c1c(C(=O)NCCc2ccc(N3CCOCC3)cc2)[nH]c2ccc(Cl)cc12 [Compound 5g, (E)-5-chloro-3-(2-methoxyvinyl)-N-(4-morpholinophenethyl)-1H-indole-2-carboxamide] | 32 ± 3 | 30 ± 3 | 31 | 89 | 32 ± 3 | 30 ± 3 | 299.40 pg/mL | 0.84 | 6 | 542.5 ± 5.0 | 8.3 | 1.97 | 23 | 36 | 299 | 11.9 ± 3 | 74 ± 5 | approximately 8 | – | – |
| CO/C=C/c1c(C(=O)NCCc2ccc(N(C)C)cc2)[nH]c2ccc(Cl)cc12 [Compound 5d, (E)-5-chloro-N-(4-(dimethylamino)phenethyl)-3-(2-methoxyvinyl)-1H-indole-2-carboxamide] | 38 ± 4 | 34 ± 4 | 36 | 89 | 38 ± 3 | 35 ± 3 | – | – | – | – | – | – | – | – | – | – | 85 ± 5 | – | – | – |
| O=c1c2[nH]c3ccc(Cl)cc3c2ccn1CCc1ccccc1 [Compound 7a, 6-chloro-2-phenethyl-2,9-dihydro-1H-pyrido[3,4-b]indol-1-one] | 55 ± 5 | 53 ± 5 | 54 | 90 | 57 ± 5 | 51 ± 5 | – | – | – | – | – | – | – | – | – | – | – | – | – | – |
| CO/C=C/c1c(C(=O)NCCc2ccc(N3CCCC3C)cc2)[nH]c2ccc(Cl)cc12 (stereo not drawn) [Compound 5f, (E)-5-chloro-3-(2-methoxyvinyl)-N-(4-(2-methylpyrrolidin-1-yl)phenethyl)-1H-indole-2-carboxamide] | 30 ± 3 | 28 ± 3 | 29 | 87 | 30 ± 3 | 27 ± 3 | 305 pg/mL and 305.50 pg/mL | 0.80 | 6 | 560.2 ± 5.0 | – | 2.10 | 25 | 37 | – | 9.5 ± 2 | 68 ± 4 | – | – | – |
| CO/C=C/c1c(C(=O)N2CCC(Cc3ccccc3)CC2)[nH]c2ccc(Cl)cc12 [Compound 6e, (E)-(4-benzylpiperidin-1-yl)(5-chloro-3–(2-methoxyvinyl)-1H-indol-2-yl) methanone] | 45 ± 5 | 45 ± 5 | 45 | 91 | 47 ± 5 | 43 ± 4 | – | – | – | – | – | – | – | – | – | – | 98 ± 7 | – | – | – |
| CO/C=C/c1c(C(=O)NCCc2cccc(N3CCCCC3)c2)[nH]c2ccc(Cl)cc12 [Compound 5c, (E)-5-chloro-3–(2-methoxyvinyl)-N-(3-(piperidin-1-yl)phenethyl)-1H-indole-2-carboxamide] | 47 ± 5 | 45 ± 5 | 47 | 87 | 49 ± 5 | 45 ± 5 | – | – | – | – | – | – | – | – | – | – | 102 ± 7 | – | 1.6 | – |
| O=c1c2[nH]c3ccc(Cl)cc3c2ccn1CCc1ccc(N2CCCCC2)cc1 [Compound 7b, 6-chloro-2–(4-(piperidin-1-yl)phenethyl)-2,9-dihydro-1H-pyrido[3,4-b]indol-1-one] | 57 ± 6 | 57 ± 6 | 57 | 89 | 59 ± 6 | 55 ± 5 | – | – | – | – | – | – | – | – | – | – | – | – | – | – |
| CO/C=C/c1c(C(=O)NCCc2ccc(N3CCCC3)cc2)[nH]c2ccc(Cl)cc12 [Compound 5e, (E)-5-chloro-3-(2-methoxyvinyl)-N-(4-(pyrrolidin-1-yl)phenethyl)-1H-indole-2-carboxamide] | 71 ± 7 | 70 ± 7 | 70 | 90 | 73 ± 7 | 67 ± 7 | – | – | – | – | – | – | – | – | – | – | – | – | – | – |
| CO/C=C/c1c(C(=O)NCc2nc3ccccc3[nH]2)[nH]c2ccc(Cl)cc12 [Compound 6f, (E)-N-((1H-benzo[d]imidazol-2-yl)methyl)-5-chloro-3–(2-methoxyvinyl)-1H-indole-2-carboxamide] | 42 ± 4 | 40 ± 4 | 41 | 89 | 42 ± 4 | 38 ± 4 | – | – | – | – | – | – | – | – | – | – | 93 ± 6 | – | – | – |
| CO/C=C/c1c(C(=O)NCc2ccccc2)[nH]c2ccc(Cl)cc12 [Compound 6c, (E)-N-benzyl-5-chloro-3-(2-methoxyvinyl)-1H-indole-2-carboxamide] | 64 ± 6 | 67 ± 6 | 66 | 85 | 69 ± 6 | 62 ± 6 | – | – | – | – | – | – | – | – | – | – | – | – | – | – |
| C#Cc1cccc(Nc2ncnc3cc(OCCOC)c(OCCOC)cc23)c1 [Erlotinib, reference compound] | 30 ± 3 | 30 ± 3 | 33 | – | 40 ± 3 | 30 ± 3 | – | – | – | – | – | – | – | – | – | – | – | – | – | – |
| CO/C=C/c1c(C(=O)N2CCN(c3ccccc3)CC2)[nH]c2ccc(Cl)cc12 [Compound 6d, (E)-(5-chloro-3–(2-methoxyvinyl)-1H-indol-2-yl)(4-phenylpiperazin-1-yl) methanone] | 85 ± 8 | 85 ± 8 | 85 | 89 | 87 ± 8 | 81 ± 8 | – | – | – | – | – | – | – | – | – | – | – | – | – | – |
| CO/C=C/c1c(C(=O)NCCc2ccccc2)[nH]c2ccc(Cl)cc12 [Compound 5a, (E)-5-Chloro-3–(2-methoxyvinyl)-N-phenethyl-1H-indole-2-carboxamide] | 75 ± 8 | 75 ± 8 | 76 | 91 | 79 ± 8 | 73 ± 7 | – | – | – | – | – | – | – | – | – | – | – | – | – | 2.5 |
| CO/C=C/c1c(C(=O)NCCc2ccc(N3CCCCC3)cc2)[nH]c2ccc(Cl)cc12 [Compound 5b, (E)-5-chloro-3–(2-methoxyvinyl)-N-(4-(piperidin-1-yl)phenethyl)-1H-indole-2-carboxamide] | 78 ± 7 | 76 ± 7 | 77 | 89 | 79 ± 7 | 75 ± 7 | – | – | – | – | – | – | – | – | – | – | – | – | – | – |
